Measured values reported in ChEMBL document CHEMBL1122676, “2,3-Dimethyl-1,4-naphthoquinone derivatives as bioreductive alkylating agents with cross-linking potential” (1984).

Columns and labels:
Assay type in all cases: functional
Mus musculus [1] = test: Compound was evaluated for anticancer activity against Sarcoma180 tumor bearing mice by measuring average weight (dose 7.5 mg/kg daily)
Procedure, shortened: (§1)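 Sarcoma 180 ascites-bearing CDF1 mice (~10^6 cells ip) dosed ip daily for 6 consecutive days starting 24 h after implantation, drug suspended with 20% aqueous Tween 80 in isotonic saline. Mice weighed during the experiment; percent body weight change from onset to end of therapy recorded as the toxicity index, average per group; 5–15 mice per value.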

Mus musculus [2] = test: Compound was evaluated for anticancer activity against Sarcoma180 tumor bearing mice by measuring average weight (dose 3.25 mg/kg daily); procedure, shortened: as §1
Mus musculus [3] = test: Compound was evaluated for anticancer activity against Sarcoma180 tumor bearing mice by measuring average weight (dose 15 mg/kg daily); procedure, shortened: as §1
Mus musculus [4] = test: Compound was evaluated for anticancer activity against Sarcoma180 tumor bearing mice by measuring T/C X 100 (dose 15 mg/kg daily)
Procedure, shortened: (§2)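 CDF1 mice given ~10^6 Sarcoma 180 ascites cells ip (from 7-day donor ascites, saline-diluted); compound as fine suspension in a few drops 20% aqueous Tween 80 made up in isotonic saline, 0.5 mL ip once daily for 6 days from 24 h post-implant. Survival time of treated vs vehicle-injected controls expressed as T/C × 100; 5–15 mice per value.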

Mus musculus [5] = test: Compound was evaluated for anticancer activity against Sarcoma180 tumor bearing mice by measuring T/C X 100 (dose 7.5 mg/kg daily); procedure, shortened: as §2
Mus musculus [6] = test: Compound was evaluated for anticancer activity against Sarcoma180 tumor bearing mice by measuring T/C X 100 (dose 3.25 mg/kg daily); procedure, shortened: as §2
Mus musculus [7] = test: Compound was evaluated for anticancer activity against Sarcoma180 tumor bearing mice by measuring T/C X 100 (dose 5 mg/kg daily); procedure, shortened: as §2
Mus musculus [8] = test: Compound was evaluated for anticancer activity against Sarcoma180 tumor bearing mice by measuring T/C X 100 (dose 2.5 mg/kg daily); procedure, shortened: as §2
Mus musculus [9] = test: Compound was evaluated for anticancer activity against Sarcoma180 tumor bearing mice by measuring T/C X 100 (dose 10 mg/kg daily); procedure, shortened: as §2
Mus musculus [10] = test: Compound was evaluated for anticancer activity against Sarcoma180 tumor bearing mice by measuring average weight (dose 5 mg/kg daily); procedure, shortened: as §1
Mus musculus [11] = test: Compound was evaluated for anticancer activity against Sarcoma180 tumor bearing mice by measuring average weight (dose 10 mg/kg daily); procedure, shortened: as §1
Mus musculus [12] = test: Compound was evaluated for anticancer activity against Sarcoma180 tumor bearing mice by measuring average weight (dose 2.5 mg/kg daily); procedure, shortened: as §1

| Structure (SMILES) | Average weight (Mus musculus [1]) | Average weight (Mus musculus [2]) | Average weight (Mus musculus [3]) | T/C (Mus musculus [4]) | T/C (Mus musculus [5]) | T/C (Mus musculus [6]) | T/C (Mus musculus [7]) | T/C (Mus musculus [8]) | T/C (Mus musculus [9]) | Average weight (Mus musculus [10]) | Average weight (Mus musculus [11]) | Average weight (Mus musculus [12]) |
| --- | --- | --- | --- | --- | --- | --- | --- | --- | --- | --- | --- | --- |
| CC1=C(C)C(=O)c2ccccc2C1=O | 1.3% | 1.4% | 0.5% | 103 | 78 | 104 | – | – | – | – | – | – |
| O=C1C(CBr)=C(CBr)C(=O)c2ccccc21 | -14.3% | -8.8% | -14.1% | 140 | 130 | 165 | – | – | – | – | – | – |
| Cc1ccc(S(=O)(=O)OCC2=C(COS(=O)(=O)c3ccc(C)cc3)C(=O)c3ccccc3C2=O)cc1 | – | – | – | – | – | – | 138 | 130 | 126 | 21% | 13.8% | 22.3% |
| O=C1C(CO)=C(CO)C(=O)c2ccccc21 | -14.3% | 10.8% | -9.9% | 37 | 51 | 55 | – | – | – | – | – | – |
| O=C(NCCCl)OCC1=C(COC(=O)NCCCl)C(=O)c2ccccc2C1=O | – | – | – | – | – | – | 209 | 230 | 189 | -4.3% | -7.8% | 0% |
| CS(=O)(=O)OCC1=C(COS(C)(=O)=O)C(=O)c2ccccc2C1=O | – | – | – | – | – | – | 204 | 114 | 232 | 5.9% | -2% | 18.4% |
| CNC(=O)OCC1=C(COC(=O)NC)C(=O)c2ccccc2C1=O | – | – | – | – | – | – | 177 | 266 | 200 | -7.6% | -10% | 3.8% |
| O=C1C(CCl)=C(CCl)C(=O)c2ccccc21 | -10.3% | -15.1% | -15.6% | 122 | 158 | 100 | – | – | – | – | – | – |
